# Results from PMC6980386 (Traffic (Copenhagen, Denmark), 2019).
# Key:
# FL huCD4 R8E = FL huCD4 R8E (Homo sapiens, UniProt P01730, R8E); assay: CADA down-modulation of cellular huCD4; type: cell-based; settings: HEK293T, 48h
# How it was run: (§1)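 HEK293T cells, seeded overnight in DMEM with 10% serum, 1 mM sodium pyruvate and 0.075% NaHCO₃, were lipofected with full-length human CD4 (WT or mutant). Test compound in DMSO was added 6 h post-transfection as 1:5 serial dilutions (50–0.016 μM) for 48 h. Surface CD4 was stained with FITC/APC anti-CD4 (SK3) and read by flow cytometry. IC50 is 50% of the untreated signal, from four-parameter fits of ≥3 replicate experiments. FC is mutant/WT mean IC50.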
# huCD4_1–32-YFP L16A = huCD4_1–32-YFP L16A (Homo sapiens, UniProt P01730, L16A); assay: CADA inhibition of huCD4_1–32-YFP secretion; type: cell-based
# How it was run: (§2)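 HEK293T cells were grown in DMEM with 10% FBS and 10 mM HEPES, seeded and left to adhere overnight, then transiently transfected with plasmid by Lipofectamine. Test compound was added 6 h after transfection as a 1:5 serial dilution (50 to 0.016 μM) for 48 h. Secreted YFP in the supernatant was captured on GFP-Trap magnetic beads for 1 h, washed with PBS and measured by flow cytometry. IC50 is the concentration that halves the signal relative to the untreated control, taken from a four-parameter fit of at least three replicate experiments. FC is the mutant mean IC50 divided by the WT mean IC50.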
# huCD4_1–32-YFP L14A = huCD4_1–32-YFP L14A (Homo sapiens, UniProt P01730, L14A); assay: CADA inhibition of huCD4_1–32-YFP secretion; type: cell-based
# How it was run: as §2
# bovine pre-prolactin = settings: cited from earlier work
# FL huCD4 V28A = FL huCD4 V28A (Homo sapiens, UniProt P01730, V28A); assay: CADA down-modulation of cellular huCD4; type: cell-based
# How it was run: as §1
# FL huCD4 L19A = FL huCD4 L19A (Homo sapiens, UniProt P01730, L19A); assay: CADA down-modulation of cellular huCD4; type: cell-based
# How it was run: as §1
# [1] = biological target: truncated huCD4 D1D2 L18A (Homo sapiens, UniProt P01730, L18A); assay: Cell-free in vitro translation and translocation; type: biochemical; settings: 15 μM CADA
# How it was run: (§3)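 Truncated huCD4 D1D2 (lacking glycosylation sites and membrane anchor) was made by PCR and transcribed with T7. Proteinase K protection ran 30 min on ice and was quenched with PMSF. Products were separated by SDS-PAGE and imaged by phosphor imaging. The SP-cleaved band was normalised to the matching control. Data are from 2–5 independent experiments, compared with WT by Welch t test.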
# FL huCD4 G31A = FL huCD4 G31A (Homo sapiens, UniProt P01730, G31A); assay: CADA down-modulation of cellular huCD4; type: cell-based
# How it was run: as §1
# huCD4_1–32-YFP P6A = huCD4_1–32-YFP P6A (Homo sapiens, UniProt P01730, P6A); assay: CADA inhibition of huCD4_1–32-YFP secretion; type: cell-based
# How it was run: as §2
# huCD4_1–32-YFP K32A = huCD4_1–32-YFP K32A (Homo sapiens, UniProt P01730, K32A); assay: CADA inhibition of huCD4_1–32-YFP secretion; type: cell-based; settings: read-out: Secreted YFP IC50 (μM) Mean, HEK293T, CADA 48h
# How it was run: as §2
# FL huCD4 L12A = FL huCD4 L12A (Homo sapiens, UniProt P01730, L12A); assay: CADA down-modulation of cellular huCD4; type: cell-based
# How it was run: as §1
# FL huCD4 R3A = FL huCD4 R3A (Homo sapiens, UniProt P01730, R3A); assay: CADA down-modulation of cellular huCD4; type: cell-based
# How it was run: as §1
# huCD4_1–32-YFP L19A = huCD4_1–32-YFP L19A (Homo sapiens, UniProt P01730, L19A); assay: CADA inhibition of huCD4_1–32-YFP secretion; type: cell-based
# How it was run: as §2
# [2] = biological target: truncated huCD4 D1D2 Q15A (Homo sapiens, UniProt P01730, Q15A); assay: Cell-free in vitro translation and translocation; type: biochemical
# How it was run: as §3
# FL huCD4 P20L = FL huCD4 P20L (Homo sapiens, UniProt P01730, P20L); assay: CADA down-modulation of cellular huCD4; type: cell-based; settings: HEK293T, 48h
# How it was run: as §1
# FL huCD4 K27E = FL huCD4 K27E (Homo sapiens, UniProt P01730, K27E); assay: CADA down-modulation of cellular huCD4; type: cell-based; settings: HEK293T, 48h
# How it was run: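 Transient transfection of HEK293T cells (Lipofectamine), seeded the night before. Test compound added 6 h post-transfection as a serial 1:5 dilution from 50 to 0.016 μM, then 48 h culture. Surface CD4 stained with FITC- or APC-labelled anti-human CD4 (clone SK3) and read by flow cytometry. IC50 is the concentration reducing signal to 50% of untreated control, interpolated from four-parameter curves (≥3 replicate experiments; 95% CI).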
# FL huCD4 Q15N = FL huCD4 Q15N (Homo sapiens, UniProt P01730, Q15N); assay: CADA down-modulation of cellular huCD4; type: cell-based; settings: HEK293T, 48h
# How it was run: as §1
# huCD4_1–32-YFP N2A = huCD4_1–32-YFP N2A (Homo sapiens, UniProt P01730, N2A); assay: CADA inhibition of huCD4_1–32-YFP secretion; type: cell-based
# How it was run: as §2
# huCD4_1–32-YFP H9A = huCD4_1–32-YFP H9A (Homo sapiens, UniProt P01730, H9A); assay: CADA inhibition of huCD4_1–32-YFP secretion; type: cell-based
# How it was run: as §2
# sortilin = settings: second substrate, proteomic study; cited from earlier work
# FL huCD4 A22V = FL huCD4 A22V (Homo sapiens, UniProt P01730, A22V); assay: CADA down-modulation of cellular huCD4; type: cell-based
# How it was run: as §1
# [3] = biological target: truncated huCD4 D1D2 L16A (Homo sapiens, UniProt P01730, L16A); assay: Cell-free in vitro translation and translocation; type: biochemical; settings: 15 μM CADA
# How it was run: as §3
# huCD4_1–32-YFP K26A = huCD4_1–32-YFP K26A (Homo sapiens, UniProt P01730, K26A); assay: CADA inhibition of huCD4_1–32-YFP secretion; type: cell-based
# How it was run: as §2
# FL huCD4 V13A = FL huCD4 V13A (Homo sapiens, UniProt P01730, V13A); assay: CADA down-modulation of cellular huCD4; type: cell-based
# How it was run: as §1
# [4] = + less, − more sensitive to CADA
# [5] = read-out: Secreted YFP IC50 (μM) Mean, HEK293T, CADA 48h
# [6] = read-out: Cellular huCD4 IC50 (μM) Mean, HEK293T, CADA 48h
compound,measurement,setting,value
"C=C1CN(S(=O)(=O)c2ccc(C)cc2)CCCN(Cc2ccccc2)CCCN(S(=O)(=O)c2ccc(C)cc2)C1 [CADA, Cyclotriazadisulfonamide]",sensitivity to CADA,FL huCD4 R8E,reduced sensitivity to CADA
same,Secreted YFP FC (fold change of mean IC50 relative to WT),huCD4_1–32-YFP L16A; [4],−3.2
same,IC50,huCD4_1–32-YFP L16A; [5],0.4 µM
same,Secreted YFP FC (fold change of mean IC50 relative to WT),huCD4_1–32-YFP L14A; [4],−1.1
same,IC50,huCD4_1–32-YFP L14A; [5],1.12 µM
same,sensitivity of bovine pre-prolactin to CADA,bovine pre-prolactin,completely resistant to CADA
same,Cellular huCD4 FC (fold change of mean IC50 relative to WT),FL huCD4 V28A; [4],1.00
same,IC50,FL huCD4 V28A; [6],0.54 µM
same,Cellular huCD4 FC (fold change of mean IC50 relative to WT),FL huCD4 L19A; [4],+1.9
same,IC50,FL huCD4 L19A; [6],1.04 µM
same,sensitivity of translocation towards CADA compared to WT,[1],higher sensitivity towards CADA
same,Cellular huCD4 FC (fold change of mean IC50 relative to WT),FL huCD4 G31A; [4],+1.3
same,IC50,FL huCD4 G31A; [6],0.72 µM
same,Secreted YFP FC (fold change of mean IC50 relative to WT),huCD4_1–32-YFP P6A; [4],−2.3
same,IC50,huCD4_1–32-YFP P6A; [5],0.55 µM
same,IC50,huCD4_1–32-YFP K32A,17.6 µM
same,enhanced CADA sensitivity relative to WT,FL huCD4 L12A,8 fold
same,Cellular huCD4 FC (fold change of mean IC50 relative to WT),FL huCD4 L12A; [4],−7.7
same,IC50,FL huCD4 L12A; [6],0.07 µM
same,Cellular huCD4 FC (fold change of mean IC50 relative to WT),FL huCD4 R3A; [4],−1.1
same,IC50,FL huCD4 R3A; [6],0.47 µM
same,Secreted YFP FC (fold change of mean IC50 relative to WT),huCD4_1–32-YFP L19A; [4],+3.6
same,IC50,huCD4_1–32-YFP L19A; [5],4.57 µM
same,inhibitory effect of CADA on protein translocation compared to WT,[2]; 15 μM CADA,significantly reduced
same,impact of CADA on co-translational translocation,[2]; increasing doses of CADA,significantly reduced
same,sensitivity to CADA,FL huCD4 P20L,completely resistant to CADA
same,sensitivity to CADA,FL huCD4 K27E,copied the alanine substitution phenotypes
same,sensitivity to CADA,FL huCD4 Q15N,partially restored CADA sensitivity
same,Secreted YFP FC (fold change of mean IC50 relative to WT),huCD4_1–32-YFP N2A; [4],−3.3
same,IC50,huCD4_1–32-YFP N2A; [5],0.39 µM
same,Secreted YFP FC (fold change of mean IC50 relative to WT),huCD4_1–32-YFP H9A; [4],+1.7
same,IC50,huCD4_1–32-YFP H9A; [5],2.13 µM
same,susceptibility of sortilin to CADA,sortilin,lower susceptibility to the compound as compared to huCD4
same,Cellular huCD4 FC (fold change of mean IC50 relative to WT),FL huCD4 A22V; [4],+1.5
same,IC50,FL huCD4 A22V; [6],0.79 µM
same,sensitivity of translocation towards CADA compared to WT,[3],higher sensitivity towards CADA
same,Secreted YFP FC (fold change of mean IC50 relative to WT),huCD4_1–32-YFP K26A; [4],>+39
same,IC50,huCD4_1–32-YFP K26A; [5],> 50 µM
same,Cellular huCD4 FC (fold change of mean IC50 relative to WT),FL huCD4 V13A; [4],−3.9
same,IC50,FL huCD4 V13A; [6],0.14 µM
